In the RNAGym collection of RNA variant scans (doi:10.1126/science.aae0568):
This sample holds only a part of the variants without activity.

B1: tRNA (parent)
chain: GUUCCGUUGGCGUAAUGGUAACGCGUCUCCCUCCUAAGGAGAAGACUGCGGGUUCGAGUCCCGUACGGAACG

Variants of: B1
Test: yeast fitness relative to wild type (ratio to wild type); higher = fitter; tRNA-Arg(CCU), competitive growth, 37 C, YPD
In short: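 Gene amplicons from the start population and from each of six end populations were read by 100-nucleotide paired-end sequencing. Those end populations came from pooled Saccharomyces cerevisiae strains carrying tRNA-Arg(CCU) gene variants at the native locus, competed in YPD at 37°C for 24 hours. Fitness relative to wild type was worked out from changes in genotype frequencies. Genotypes needed ≥ 100 starting reads, and estimates < 0.5 were set to 0.5.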

Row | Variant | yeast fitness
1 | C24U G58C A65U | 0.644
2 | C24U U35C A70U | 0.541
3 | C24U U35A | 0.806
4 | C24U U26G A43G A70U | 0.597
5 | C24U U32G G56A | 0.53
6 | C24U C27U G50C | ≤ 0.5
7 | C24U A45U G58A A65G | 0.794
8 | G25A C27G | 0.78
9 | G25A C27A | 1.11
10 | C24U U35A A40G | 0.576
11 | C24U C34G A45U G68C | ≤ 0.5
12 | C24U A40U | 0.78
13 | C24U U26G C30U G39C | ≤ 0.5
14 | C24U G51C C55U | ≤ 0.5
15 | C24U C34G A57U C61G | ≤ 0.5
16 | C24U C29G | 0.674
17 | C24U C55A | 0.655
18 | C24U C29U A36U A70C | ≤ 0.5
19 | C24U C46A U64C | 0.973
20 | C24U G48A U64A | ≤ 0.5
21 | C24U C27U A43C U47C | 0.618
22 | C24U U47C C62U | 0.803
23 | C24U C31A A43C G58C U64G | ≤ 0.5
24 | C24U C27U A40G G44A G50C | ≤ 0.5

Row | Variant | yeast fitness
25 | C24U A57C G68U | ≤ 0.5
26 | G25A A43U U54A | 0.565
27 | C24U C30U G63A | 0.502
28 | C24U C31G C34G A43U G68C A69G | ≤ 0.5
29 | G25A A40C C66U A70C | ≤ 0.5
30 | G25A A43C C66A | 0.581
31 | C24U U26C C49U | 0.692
32 | G25A A40U A42C A45U U47C A65G | 0.664
33 | C24U C31G C61G | 0.513
34 | C24U U32G A40U U64G | 0.593
35 | G25A A40G C55G | ≤ 0.5
36 | C24U G51A | 0.675
37 | C24U C49U U54G G67A | ≤ 0.5
38 | G25A A43G | 0.949
39 | G25A A43U | 0.842
40 | G25A A43C | 0.975
41 | C24U A42U G67A | 0.567
42 | C24U C30U C31G | 0.623
43 | C24U C30U C49U U53C | ≤ 0.5
44 | C24U C33U C46U C49A C62U A69U | ≤ 0.5
45 | C24U G25C C46U G50C | ≤ 0.5
46 | G25A A42U A43C G44A | 0.764
47 | C24U A57C C61A A70G | ≤ 0.5
48 | C24U U32C A36U A37G U54A | ≤ 0.5

Row | Variant | yeast fitness
49 | C24U U47C G67C | 0.688
50 | C24U G56C A57G | ≤ 0.5
51 | C24U A42U A43C | 0.889
52 | C24U A42U A43U | 1.02
53 | C24U A43U C66U | 0.801
54 | C24U U28G C33G C34U A36G A40G | 0.596
55 | C24U C30G C31A A43G | ≤ 0.5
56 | C24U A69C A70C | 0.536
57 | C24U C30G | 0.836
58 | C24U C30A | 0.898
59 | C24U C34U A40G C55G | ≤ 0.5
60 | C24U G25C C61A | ≤ 0.5
61 | C24U C34A G39A | 0.535
62 | C24U U47A C61A | ≤ 0.5
63 | C24U C33A A40G | 0.513
64 | C24U U59G | 0.712
65 | C24U U59C | 0.879
66 | C24U A45U G58A | 0.647
67 | C24U A45U C55U | 0.569
68 | C24U U47C G48A C62G A69U | ≤ 0.5
69 | C24U C27A C30U | 0.597
70 | C24U G41C C49A | 0.778
71 | C24U C27A U53A C66U | ≤ 0.5
72 | C24U C66U A69C | 0.568

Row | Variant | yeast fitness
73 | C24U C49A | 0.716
74 | C24U C49U | 0.969
75 | C24U A43C C60A | ≤ 0.5
76 | C24U G50A | 0.844
77 | C24U C49G G56C | ≤ 0.5
78 | C24U U59A U64C | ≤ 0.5
79 | C24U U32C A69U | 0.818
80 | C24U G25A C30U C46A C55G C60A | ≤ 0.5
81 | G25A A40U C49U C60A G63A | 0.507
82 | C24U A45G A57G | 0.787
83 | C24U C27A C30U G63U | ≤ 0.5
84 | C24U G25A C30U G50A G56A | ≤ 0.5
85 | C24U G39A A70C | 0.668
86 | C24U C27G U59A A70G | ≤ 0.5
87 | C24U A57U | 0.641
88 | C24U A57C | 0.601
89 | C24U U32G A40U A65C | ≤ 0.5
90 | G25A A42G U59C | ≤ 0.5
91 | C24U G56A G67A | 0.731
92 | C24U C29G C60U C66U | ≤ 0.5
93 | C24U C49G G56C G58A | 0.57
94 | C24U C31A C55G A57U | 0.532
95 | C24U C29G C33U A57G | ≤ 0.5
96 | C24U A40G C46A | 0.723

Row | Variant | yeast fitness
97 | C24U U59A C62A | ≤ 0.5
98 | C24U C31G U64C | 0.572
99 | C24U C30G C61U A65U C66U | ≤ 0.5
100 | C24U U53C C60G | ≤ 0.5
101 | C24U G56C | 0.792
102 | C24U C34U A40G G50A C55G | ≤ 0.5
103 | C24U G44C G58C | 0.995
104 | G25A C27G C46G C61A | ≤ 0.5
105 | C24U C62G U64G | ≤ 0.5
106 | C24U C60G C66G | ≤ 0.5
107 | C24U C46A C55U G58C | 0.793
108 | C24U C46U A65U | 0.714
109 | C24U A43C C49U G51U | ≤ 0.5
110 | G25A C29U A45U | 0.69
111 | C24U G58A A65C | 0.707
112 | C24U A40U C55U U59A | 0.548
113 | G25A A45G | 0.961
114 | G25A A45C | 0.957
115 | C24U G25C C30U A45U C49G A65U | ≤ 0.5
116 | C24U C29U C49U G51U | ≤ 0.5
117 | C24U U26G G41A A57U | 0.641
118 | C24U U53A C66U A70U | ≤ 0.5
119 | C24U C34U G56C A57G G68U | ≤ 0.5
120 | C24U C31G A43G | 0.69

Row | Variant | yeast fitness
121 | C24U U32G | 0.584
122 | C24U U32A | 0.784
123 | C24U U32C | 0.991
124 | C24U U35A A69U | 0.513
125 | G25A C29A | 0.609
126 | G25A A43G C49U U64C | 0.924
127 | C24U G41A | 0.926
128 | C24U U35C C66U | ≤ 0.5
129 | G25A A37C G38C C60U C62U A69U | ≤ 0.5
130 | C24U C27G A65C | ≤ 0.5
131 | C24U A45U A69U | 0.78
132 | C24U A69C | 0.887
133 | C24U A69U | 0.99
134 | C24U C29A U32A C46G A70U | ≤ 0.5
135 | C24U A65U A69C | 0.564
136 | C24U U26A U28G U54G | 0.545
137 | G25A C27G G67C | ≤ 0.5
138 | C24U A42G | 0.956
139 | C24U A42U | 0.875
140 | C24U C31A A57C | 0.704
141 | C24U C61U A70C | 0.714
142 | C24U C31A C49U A57C | ≤ 0.5
143 | C24U G52A | 0.871
144 | G25A A37U A40C G67A | ≤ 0.5

Row | Variant | yeast fitness
145 | C24U C33G G52C C61U | ≤ 0.5
146 | C24U A42C C46A U54A | ≤ 0.5
147 | C24U C60A | 0.527
148 | C24U G39C C61U | 0.549
149 | C24U U64A | 0.822
150 | C24U U64G | 0.691
151 | C24U U64C | 0.925
152 | C24U G39C | 0.735
153 | C24U G39A | 0.875
154 | C24U C31G G50A U64C | ≤ 0.5
155 | C24U A45G C46G C55G | 0.588
156 | C24U C30U A40C G68C | 0.545
157 | G25A C29A A43C A57C | ≤ 0.5
158 | G25A | 0.984
159 | C24U U32G G52C G63A G68C | ≤ 0.5
160 | C24U C49U U54G | 0.588
161 | C24U G25A C30U G50A G68C | ≤ 0.5
162 | C24U C31G G44A U64A | ≤ 0.5
163 | C24U C49U A65U | 0.577
164 | C24U G58A C62U G63A | ≤ 0.5
165 | C24U A69U A70C | 0.756
166 | C24U U26C G68A | 0.566
167 | G25A A37U C61A | 0.616
